In data set [1] the test system is Mus musculus. Briefly: Induction of WBC mobilization in Harlan C57BL/6 mouse at 5 to 20 mg/kg, sc after 6 to 8 hrs by LC/MS/MS analysis relative to control. In kind it is functional, organism-based. A digest of the protocol: (§1)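 Harlan mice were given a single subcutaneous dose at 5, 10 or 20 mg/kg. Blood was sampled at multiple time points over about 8 h, and each sample was used for both total circulating WBC count and plasma drug level. Counts and concentrations were plotted against time for each dose.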

The subject of another data set is Plasma. Briefly: Plasma concentration in Harlan C57BL/6 mouse at 5 to 20 mg/kg, sc after 6 to 8 hrs by LC/MS/MS analysis. Also noted: route subcutaneous. In kind it is ADME, organism-based. Conditions: in vivo. A digest of the protocol: as §1
Data set [2] can be described thus: Plasma concentration in Harlan C57BL/6 mouse at 20 mg/kg, sc after 1 hr by LC/MS/MS analysis. Format: ADME, organism-based. Also noted: dose 20 mg/kg, route subcutaneous. A digest of the protocol:
as §1

Data set [3] relates to Mus musculus. Briefly: Induction of WBC mobilization in sc dosed Harlan C57BL/6 mouse after 1 to 8 hrs by LC/MS/MS analysis. Format: functional, organism-based. The gist of the method:
as §1

A short description of data set [4]: Elimination half life in jugular pre-cannulated CRL Sprague-Dawley rat at 10 mg/kg, po. In kind it is ADME, organism-based. Also noted: dose 10 mg/kg, route oral. To be noted: in vivo, read-out: beta t1/2 (converted).
Data set [5] is described as follows: Elimination half life in jugular pre-cannulated Harlan Sprague-Dawley rat at 2 mg/kg, iv. Format: ADME, organism-based. Also noted: dose 2 mg/kg, route intravenous. To be noted: in vivo, read-out: beta t1/2 (converted).
Data set [6] is described as follows: Half life in human liver microsomes at 1 uM incubated for 3 mins prior to NADPH addition by LC-MS/MS analysis. In kind it is ADME. (Liver microsomes are a subcellular fraction often used to study metabolism.)
The test system of a further data set is Liver microsome. Briefly: Intrinsic clearance in rat liver microsomes at 1 uM incubated for 3 mins prior to NADPH addition by LC-MS/MS analysis. Conditions: 0.05 h. Format: ADME.
Data set [7] has as its target C-X-C chemokine receptor type 6 (Homo sapiens) (UniProt O00574). Briefly: Inhibition of CXCR6 (unknown origin) at 10 uM relative to control.
Data set [8] concerns the target T1, C-X-C chemokine receptor type 1 (Homo sapiens) (UniProt P25024).
T1 sequence (whole entry): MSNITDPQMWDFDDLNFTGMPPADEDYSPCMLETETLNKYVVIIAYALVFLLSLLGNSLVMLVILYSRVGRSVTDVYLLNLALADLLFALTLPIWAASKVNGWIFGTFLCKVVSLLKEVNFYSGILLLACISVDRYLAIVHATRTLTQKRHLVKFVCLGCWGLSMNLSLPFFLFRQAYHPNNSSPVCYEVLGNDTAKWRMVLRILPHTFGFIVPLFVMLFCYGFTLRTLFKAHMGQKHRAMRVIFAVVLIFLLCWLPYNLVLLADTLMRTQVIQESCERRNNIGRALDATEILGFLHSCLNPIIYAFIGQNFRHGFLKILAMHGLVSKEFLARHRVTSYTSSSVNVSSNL
Briefly: Inhibition of CXCR1 (unknown origin) at 10 uM relative to control.

Data set [9] addresses T2, C-C chemokine receptor type 9 (Homo sapiens) (UniProt P51686).
T2 sequence (whole entry): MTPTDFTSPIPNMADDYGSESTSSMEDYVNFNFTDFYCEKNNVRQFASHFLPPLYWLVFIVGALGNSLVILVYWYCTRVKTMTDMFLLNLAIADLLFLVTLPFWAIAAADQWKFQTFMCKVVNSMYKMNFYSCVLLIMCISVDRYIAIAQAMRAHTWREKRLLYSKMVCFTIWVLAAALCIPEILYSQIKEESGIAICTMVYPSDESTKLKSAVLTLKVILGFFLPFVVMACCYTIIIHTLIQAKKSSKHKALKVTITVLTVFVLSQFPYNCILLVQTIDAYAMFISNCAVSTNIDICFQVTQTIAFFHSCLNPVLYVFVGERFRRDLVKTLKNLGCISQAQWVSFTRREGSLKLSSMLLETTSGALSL
The data set is described as follows: Inhibition of CCR9 (unknown origin) at 10 uM relative to control.

Data set [10] deals with T3, C-C chemokine receptor type 7 (Homo sapiens) (UniProt P32248).
T3 sequence (whole entry): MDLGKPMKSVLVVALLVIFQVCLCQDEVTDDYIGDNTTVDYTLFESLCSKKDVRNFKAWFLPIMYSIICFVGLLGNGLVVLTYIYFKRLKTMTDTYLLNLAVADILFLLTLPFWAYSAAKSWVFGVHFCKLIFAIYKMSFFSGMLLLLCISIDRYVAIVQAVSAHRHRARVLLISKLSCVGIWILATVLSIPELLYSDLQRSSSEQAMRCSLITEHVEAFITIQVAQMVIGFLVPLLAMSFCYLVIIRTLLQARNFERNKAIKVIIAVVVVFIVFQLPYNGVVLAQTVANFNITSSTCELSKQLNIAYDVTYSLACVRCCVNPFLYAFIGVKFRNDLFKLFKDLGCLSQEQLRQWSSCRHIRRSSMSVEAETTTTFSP
The data set is described as follows: Inhibition of CCR7 (unknown origin) at 10 uM relative to control.

Data set [11] concerns the target C-C chemokine receptor type 5 (Homo sapiens) (UniProt P51681). The data set is described as follows: Inhibition of CCR5 (unknown origin) at 10 uM relative to control.
The target in data set [12] is T4, C-C chemokine receptor type 6 (Homo sapiens) (UniProt P51684).
T4 sequence (whole entry): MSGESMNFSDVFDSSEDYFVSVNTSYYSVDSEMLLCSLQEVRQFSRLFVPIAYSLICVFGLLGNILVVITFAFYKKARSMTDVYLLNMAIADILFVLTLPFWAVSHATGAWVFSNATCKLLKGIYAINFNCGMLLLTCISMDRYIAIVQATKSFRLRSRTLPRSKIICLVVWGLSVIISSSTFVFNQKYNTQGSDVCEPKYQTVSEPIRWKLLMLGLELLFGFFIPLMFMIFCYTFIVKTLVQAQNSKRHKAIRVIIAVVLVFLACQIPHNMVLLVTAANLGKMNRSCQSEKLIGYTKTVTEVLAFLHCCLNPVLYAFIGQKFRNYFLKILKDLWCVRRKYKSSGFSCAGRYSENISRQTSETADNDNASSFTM
Briefly: Inhibition of CCR6 (unknown origin) at 10 uM relative to control.

Data set [13] addresses T5, C-C chemokine receptor type 3 (Homo sapiens) (UniProt P51677).
T5 sequence (whole entry): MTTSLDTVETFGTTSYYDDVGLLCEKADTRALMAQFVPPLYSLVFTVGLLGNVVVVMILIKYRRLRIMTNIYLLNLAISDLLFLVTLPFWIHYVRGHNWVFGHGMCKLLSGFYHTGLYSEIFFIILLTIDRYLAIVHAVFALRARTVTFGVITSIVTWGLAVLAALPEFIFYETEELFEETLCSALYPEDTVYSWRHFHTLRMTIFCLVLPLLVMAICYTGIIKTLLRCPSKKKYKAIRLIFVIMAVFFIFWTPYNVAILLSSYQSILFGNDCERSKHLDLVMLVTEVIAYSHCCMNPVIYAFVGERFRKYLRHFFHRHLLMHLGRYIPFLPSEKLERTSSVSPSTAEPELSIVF
The data set is described as follows: Inhibition of CCR3 (unknown origin) at 10 uM relative to control.

Data set [14] is described as follows: Cytotoxicity against human PBMC assessed as cell viability by MTS assay. In kind it is cell-based. To be noted: read-out: TC50 (the source's name). On the technique in general: Tetrazolium assays rely on reduction of a dye to a coloured formazan, in cell work by metabolically active cells.
The target of data set [15] is C-X-C chemokine receptor type 4 (Homo sapiens, UniProt P61073).
Chain of C-X-C chemokine receptor type 4 (P61073 whole entry): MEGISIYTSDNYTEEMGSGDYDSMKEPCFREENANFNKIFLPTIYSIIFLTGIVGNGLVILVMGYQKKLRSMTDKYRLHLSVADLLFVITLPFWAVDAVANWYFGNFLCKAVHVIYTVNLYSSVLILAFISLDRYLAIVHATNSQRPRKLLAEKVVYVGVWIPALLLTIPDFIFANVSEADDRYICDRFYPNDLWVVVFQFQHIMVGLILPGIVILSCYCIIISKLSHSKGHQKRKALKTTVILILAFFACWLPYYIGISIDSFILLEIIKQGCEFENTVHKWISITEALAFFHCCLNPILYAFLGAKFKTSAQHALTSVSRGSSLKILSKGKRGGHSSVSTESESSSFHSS

Activity calls are given as the source filed them. No cut-off for these calls is given here.

By inhibition is commonly meant the relative decrease from the control value, in per cent. Lower therefore signals a response near the control. As a reminder, the IC90 is the concentration needed for an effect of 90%.

Chain of C-C chemokine receptor type 5 (Homo sapiens) (P51681 whole entry, looked up): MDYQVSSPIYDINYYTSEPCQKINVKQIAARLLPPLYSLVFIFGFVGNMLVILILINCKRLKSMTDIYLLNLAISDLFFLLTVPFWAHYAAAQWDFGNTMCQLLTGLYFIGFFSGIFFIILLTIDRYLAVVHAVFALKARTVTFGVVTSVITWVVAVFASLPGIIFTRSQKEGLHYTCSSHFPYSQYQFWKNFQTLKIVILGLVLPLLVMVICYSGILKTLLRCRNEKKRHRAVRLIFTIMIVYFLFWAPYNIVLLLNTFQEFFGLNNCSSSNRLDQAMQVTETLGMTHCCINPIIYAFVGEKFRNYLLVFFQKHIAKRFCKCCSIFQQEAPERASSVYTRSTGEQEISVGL
Chain of C-X-C chemokine receptor type 6 (Homo sapiens) (O00574 whole entry, looked up): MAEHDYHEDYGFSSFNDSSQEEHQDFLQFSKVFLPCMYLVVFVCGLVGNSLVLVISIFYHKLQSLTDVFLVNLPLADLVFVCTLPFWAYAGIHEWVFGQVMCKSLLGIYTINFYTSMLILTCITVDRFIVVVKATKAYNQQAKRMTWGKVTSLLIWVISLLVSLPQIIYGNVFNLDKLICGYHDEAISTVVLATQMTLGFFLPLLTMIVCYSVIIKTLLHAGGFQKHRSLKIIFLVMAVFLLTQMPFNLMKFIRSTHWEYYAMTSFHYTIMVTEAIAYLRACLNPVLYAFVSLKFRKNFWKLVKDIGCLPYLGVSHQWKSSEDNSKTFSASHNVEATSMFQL

Consider `NCCCCN(C[C@H]1Cc2ccccc2CN1)[C@H]1CCCc2cccnc21`, for which the outcome with Mus musculus [1] was inactive. The Cp with Plasma is 87 ng/mL. Moreover, the concentration at 1 h in data set [2] is 1540 ng/mL. Besides, the Activity entry in the data set on Mus musculus [3] was “Dose-dependent effect”. Also, the half-life in data set [4] was 6 h; in data set [5], 1.2 h. Further, the half-life at 1 µM in data set [6] is above 1 h. This compound yielded a CLH with Liver microsome of 35 µL/min/mg. In addition, the inhibition in data set [7], in [8], in data set [9], in data set [10], in data set [11] and in data set [12] was below 10% in each case. In [13], this compound yielded an inhibition below 10%. Besides, in data set [14], the CC50 is 47 µM. This compound also showed an IC90 in [15] of 0.24 µM.

For the origin of these results see ChEMBL document CHEMBL3091329, “Discovery of tetrahydroisoquinoline-based CXCR4 antagonists” (ACS Med Chem Lett, 2013).
